Hits are enriched below; roughly 11% of the tested compounds scored in any of these assays.
S1P3 ag: agonists of human S1P3 receptor; S1P3 NFAT-BLA reporter cells, agonism, FRET ratio; relative to 1 µM S1P, basal subtracted; activation, % at 4.5 µM; 0.1% of 60,000 active;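 active = activation above the screen-wide mean plus 3 SD, cut at about 4.5% in these data, passing the limit was not always enough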
Target sequence (Q99500 whole entry, looked up): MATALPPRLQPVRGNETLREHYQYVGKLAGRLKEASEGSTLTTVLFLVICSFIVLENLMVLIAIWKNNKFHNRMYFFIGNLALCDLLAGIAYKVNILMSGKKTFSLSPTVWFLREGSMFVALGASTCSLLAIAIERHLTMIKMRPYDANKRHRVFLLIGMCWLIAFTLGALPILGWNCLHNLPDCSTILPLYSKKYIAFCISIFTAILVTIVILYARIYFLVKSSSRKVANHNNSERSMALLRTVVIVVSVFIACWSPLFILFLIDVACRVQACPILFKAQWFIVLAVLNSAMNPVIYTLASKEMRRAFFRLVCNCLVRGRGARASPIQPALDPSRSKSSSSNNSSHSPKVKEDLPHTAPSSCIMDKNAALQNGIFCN
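material = human S1P3 NFAT-BLA reporter CHO cells | schedule = 4 h compound at 37 °C, 2 h substrate at RT | measured by = fluorescent BLA substrate, ex 405 nm, em 460/535 nm ratio | controls = 1 µM S1P reference | replication = primary once, confirmation triplicate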
M1 agonist: M1 muscarinic receptor agonism | CHO-M1 cells, Fluo-4 calcium fluorescence, agonist mode; hits give high values | B-score at 10 µM | 3% of 64,000 active | AID 626;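 active = fluorescence rise, raw or as B-score row- and column-corrected plate score, outside the 99.7% band of its plate's samples, either direction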
M1 antagonist: M1 muscarinic receptor (rat) antagonism. P08482. CHO-M1 cells, Fluo-4 calcium, ACh EC80 antagonist mode; hits give low values. B-score at 10 µM. 3.4% of 64,000 active;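 active = calcium fluorescence response, raw or row-and-column corrected B-score, differing from the plate sample mean either way at a set confidence level, mostly lower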
D1 mod: allosterically modulates the human D1 dopamine receptor. 5.9% of 58,000 active. HEK293 D1, CRE-luciferase, dopamine EC30 potentiation; actives deviate in either direction. B-score at 10 µM. AID 641;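 active = luminescence count or its row- and column-corrected plate score outside the 99.7% band of the plate's sample wells, on either side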
S1P1 ag pot: activates or potentiates agonism at human S1P1 receptor; P21453; S1P1 CRE-bla cells, forskolin, beta-lactamase FRET, potentiator mode; S1P1 agonist co-added at EC20, 2 nM; 100% = saturating reference agonist, 0% = basal; activation, % at 9.5 µM; 0.57% of 56,000 active; AID 449;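 active = activation above a cutoff set at the mean activation of all tested compounds plus 3 SD, cut at about 54% in these data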;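 also: forskolin at 4 µM as EC80 and the EC20 agonist is SEW2871; 100% = SEW2871 at its EC100 plus forskolin at EC80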
Target sequence (P21453 whole entry, looked up): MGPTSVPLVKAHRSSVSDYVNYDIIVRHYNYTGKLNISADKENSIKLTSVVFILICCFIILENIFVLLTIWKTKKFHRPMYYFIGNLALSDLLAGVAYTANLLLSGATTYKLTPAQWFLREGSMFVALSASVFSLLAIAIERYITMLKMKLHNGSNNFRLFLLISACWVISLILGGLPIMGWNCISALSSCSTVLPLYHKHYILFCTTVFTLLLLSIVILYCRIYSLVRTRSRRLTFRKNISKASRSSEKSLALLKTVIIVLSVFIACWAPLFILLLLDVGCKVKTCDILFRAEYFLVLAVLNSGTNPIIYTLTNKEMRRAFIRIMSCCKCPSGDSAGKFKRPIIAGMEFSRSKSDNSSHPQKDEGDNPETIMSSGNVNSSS
Active calls of the source: *; / = not tested or not shown.

SMILES | S1P3 ag | M1 agonist | M1 antagonist | D1 mod | S1P1 ag pot
c1ccc(N2CCN(Cc3ccnc4ccccc34)CC2)cc1 | -1.8 | -1.65 | -1.24 | -1.76 | 78.1*
CCCCSC1=C(C#N)C(c2ccccc2C)C(C(=O)OCC)C(=O)N1 (stereo not given) | 1.4 | 0.298 | -0.219 | 0.101 | 14.9
CCN(CC)C(=O)CSC1=C(C#N)C(c2cccs2)C=C(C)N1 (stereo not given) | -4.8 | -0.766 | 1.17 | 3.21 | -9.5
Cc1cccc(-n2ncc3c(Nc4ccc(F)cc4)ncnc32)c1 | 0.0 | 0.85 | 0.0012 | / | 1.2
COc1cccc(C(=O)Nc2ccc(NC(=O)C(C)(C)C)cn2)c1 | / | -1.08 | -0.31 | -6.32* | /
Cc1cc(NC(=O)NC2CCCN2S(=O)(=O)c2ccc(Cl)cc2)no1 (stereo not given) | 0.7 | 1.06 | 0.216 | -0.789 | 1.9
COc1ccc2c(c1)CCc1c(C(=O)Nc3ccc(OC)c(OC)c3)noc1-2 | -1.1 | / | / | -0.542 | 104.3*
CCc1ccc(C2C3=C(CC(C)(C)CC3=O)Nc3c2c(=O)[nH]c2nc(C)nn32)cc1 (stereo not given) | -0.8 | -1.14 | -0.53 | 0.301 | 9.1
Cc1cccc2cc3c(NC(=O)c4ccccn4)nn(C)c3nc12 | 5.3* | 0.0342 | -0.169 | 0.197 | -26.4
CCC(Sc1nc(C)cc(=O)[nH]1)C(=O)Nc1nc2c(s1)CCCC2 (stereo not given) | -1.8 | -0.174 | 0.0593 | 0.0307 | 13.4
Cc1ccc(NC(=O)CN(C)S(=O)(=O)c2cccc3nsnc23)cc1 | -1.6 | 0.459 | 0.591 | -5.36* | 22.2
COCc1nnc(NC(=O)c2sc3ccccc3c2Cl)s1 | -0.5 | -0.455 | 0.53 | -1.54 | -5.2
CCOc1ccc2[nH]c(=O)c(CN(CCO)C(=O)c3ccccc3F)cc2c1 | -1.3 | 0.126 | 0.016 | 0.0635 | 1.3
CCOc1cc(-c2nc(-c3cc(OC)c(OC)c(OC)c3)no2)cc(OCC)c1OCC | -1.7 | -0.515 | -0.59 | 0.311 | /
O=C(Nc1nc2ccccc2[nH]1)c1ccc(F)cc1 | -1.3 | 0.0377 | -0.0192 | -6.41* | 0.9
CCN(CCNC(=O)C1CCN(S(=O)(=O)c2cccc3nsnc23)CC1)c1ccccc1 | 0.5 | 0.228 | -1.25 | -2.95* | 7.8
CCOC(=O)c1cc2c(=O)n3cccc(C)c3nc2n(CCc2ccccc2)c1=N | -1.2 | -1.95 | 0.537 | -0.517 | -19.2
Cc1ccc(-c2nn(-c3ccccc3)cc2/C=C(\C#N)c2cccc(C#N)c2)o1 | 0.4 | -1.53 | 0.0219 | / | 14.0
CCOC(=O)N1CCC(NC(=O)CSCc2nc(-c3ccc(OC)c(OC)c3)oc2C)CC1 | 1.2 | 0.812 | 0.0883 | 1.31 | -35.3
Cn1nc(-c2ccc(Cl)cc2)c2cc(C(=O)N3CCC(N4CCCCC4)CC3)sc21 | 0.0 | -0.642 | 0.735 | / | -43.8
CN1CCN(CCCNC(=O)c2ccc3c(c2)N(Cc2ccccc2)CCS3)CC1 | -0.1 | 0.54 | -0.474 | -0.747 | -40.1
Cc1cc(C(=O)CSc2nc3ccccc3[nH]2)c(C)n1C | -0.6 | -0.0311 | -0.0323 | -2.87* | -5.9
COc1ccc2c(c1OC)C(=O)N(c1cccc(C(F)(F)F)c1)C2 | 0.1 | 0.695 | 0.847 | -2.67* | -7.8
Cc1nnc(NC(=O)Cc2ccc(OCc3c(C)noc3C)cc2)s1 | 0.3 | 0.0639 | -0.213 | -3.05* | -17.2
O=C(NCc1ccccc1)N1CCN(c2ccc(Cl)c(Cl)c2)CC1 | -1.0 | -1.24 | -0.771 | 0.00225 | 99.8*
SMILES | S1P3 ag | M1 agonist | M1 antagonist | D1 mod | S1P1 ag pot
c1ccc2c(c1)CCN(c1nc3cc4c(cc3s1)OCCO4)C2 | 0.8 | 0.0405 | -0.382 | -6.09* | 7.7
CC(C)N(C(=O)COc1ccc(Br)cc1Cl)C(C)C | 0.0 | -0.44 | -0.388 | -0.215 | -18.5
CCCCn1c2nc3ccccc3nc2c2c(=N)oc(C)nc21 | / | 3.95* | -0.199 | 6.58* | /
CN(C)c1nc(-c2ccccc2)c2cnn(Cc3ccccc3)c2n1 | -1.3 | 0.06 | -0.509 | -0.565 | -24.1
Cc1cc(-n2c(=O)c(C#N)cc3c(=O)n4ccccc4nc32)no1 | 10.6* | / | / | -0.306 | -123.8
CS(=O)(=O)N(Cc1ccc(C(=O)NCc2ccco2)cc1)c1ccccc1 | -0.9 | -0.00349 | 1.87* | 0.311 | /
Cc1ccc2c(c1)NC(=O)C(CC(=O)NCCCN1CCCCC1)O2 (stereo not given) | 0.5 | 0.364 | -0.176 | 0.339 | -11.4
Cc1ccc2c(C)nc(NC3=NCN(Cc4ccccc4)CN3)nc2c1 | 0.6 | -0.18 | -1.32 | -1.08 | -6.4
CC(C)C[C@H](NC(=O)Nc1ccc(S(N)(=O)=O)cc1)C(=O)O | -0.1 | / | / | -0.286 | -8.2
CCOC(=O)c1c(C)n(C)c2ccc(OCC(O)Cn3c(C)nc4ccccc43)cc12 (stereo not given) | -1.0 | 2.15* | -1.37 | -0.287 | /
Brc1c(OCCOCCn2cncn2)ccc2ccccc12 | -0.5 | 0.193 | 0.483 | 1.35 | -6.7
Cc1onc(-c2ccccc2)c1C(=O)Nc1nnc(COc2ccc(Cl)cc2)s1 | -0.7 | -0.187 | 0.0235 | -0.692 | 9.7
CC(=O)N1CCc2cc(Br)cc(S(=O)(=O)NCCCN3CCCC(C)C3)c21 (stereo not given) | 0.9 | 0.323 | -0.431 | 0.0214 | 6.7
NC(=O)CSc1nnc(COc2ccccc2)n1C1CCCCC1 | -0.9 | -0.123 | 0.533 | -0.0279 | 2.0
CC(C)N=C(NC#N)SCc1ccc(F)cc1 | 0.8 | -0.23 | 0.00203 | -0.605 | -5.1
O=C(Cc1ccc(Cl)cc1)Nc1cccc(-c2nnc(-c3ccco3)o2)c1 | -0.2 | -0.308 | -0.841 | / | 20.3
O=C(O)C1CCCN1c1ncnc2ccccc12 (stereo not given) | -0.3 | -0.113 | 0.856 | 0.407 | /
Cc1cc(-c2ccco2)n(CC(=O)O)n1 | -0.6 | 1.11 | 0.155 | -4.33* | -1.8
C(=C\c1ccccc1)/CN1CCN(c2ncnc3c2oc2ccccc23)CC1 | / | 6.86* | -0.647 | -1.57 | /
CCc1nc(NCCN2CCOCC2)c2oc3ccccc3c2n1 | 0.0 | -0.0557 | -0.324 | 3.17* | -29.6
Cc1ccc(C(=O)N(CC(=O)NC2CCCC2)Cc2cccs2)s1 | 0.6 | 0.138 | 0.442 | -0.381 | 2.4
O=C(Nn1cnnc1)c1ccccc1-c1ccccc1 | -0.7 | -0.872 | 0.475 | 0.0132 | /
CN(Cc1ccccc1)Cc1c[nH]c2ccccc12 | -3.5 | -0.000874 | -0.129 | -4.5* | 5.4
CC#CCCCC(=O)Nc1ccccc1C(=O)O | -1.0 | 0.279 | 1.03 | -0.0111 | 9.3
C/C(N)=C(/C#N)C(=O)CSc1nc2ccc(C)cc2[nH]1 | 0.0 | -0.863 | -0.0844 | -2.59* | -5.9
SMILES | S1P3 ag | M1 agonist | M1 antagonist | D1 mod | S1P1 ag pot
Cc1cc(C(=O)CSc2nc3ccc(Cl)cc3[nH]2)c(C)n1C | -1.1 | -1.56 | -0.00157 | -0.0167 | -10.1
Cc1cc(C(=O)CN2C(=O)C3CC=CCC3C2=O)c(C)n1-c1ccccc1 (stereo not given) | -0.5 | -0.775 | -0.0649 | -3.63* | 1.1
CCCN1Cc2cccc(C(=O)Nc3ccc(OC)c(OC)c3)c2C1=O | -0.8 | -0.806 | -0.496 | 3.8* | -6.1
Nc1ccc(CCc2nc3ccccc3o2)cc1 | -0.5 | -0.417 | -0.809 | -3.61* | 0.8
COc1ccc(Cn2nnnc2C(c2cc(OC)ccc2OC)N2CCC(C(N)=O)CC2)cc1 (stereo not given) | -0.5 | -0.00076 | -0.143 | 0.275 | -4.0
COc1ccc(-c2nc(-c3ccc(Br)o3)no2)cc1OC | 0.3 | 0.0148 | 0.243 | 1.39 | 82.4*
O=C(CSCCSCC(=O)c1ccco1)c1ccco1 | -0.8 | -0.782 | 0.566 | 0.158 | 0.8
CN1CCN(S(=O)(=O)c2ccc(NC(=O)c3cccs3)cc2)CC1 | -1.6 | 0.0692 | 0.28 | 0.0304 | 11.0
